Measurements collected from several papers.
Compare with care: the assays were run in different laboratories.
Cell line: HL-60
Effect on: cell growth or viability

SMILES | method | time | IC50
O=C(NO)c1ccc(Cn2cnc3c(Nc4ccc(Cl)cc4)ncnc32)cc1 | MTT | 72 h | 0.62 µM
c1ccc(-c2cc(CNc3cccc4cccnc34)on2)nc1 | MTS | 72 h | 64.8 µM
Nc1ccccc1NC(=O)c1ccc(Cn2cnc3c(Nc4ccc(Br)cc4F)ncnc32)cc1 | MTT | 72 h | 0.99 µM
O=c1cc(OCc2cc(-c3ccc(C(F)(F)F)cc3)no2)c2ccccc2o1 | MTS | 72 h | > 100 µM
C=C1C[C@@]23CC[C@H]4[C@@](C)(CCC[C@@]4(C)C(=O)O)[C@@H]2CC[C@@H]1C3 | XTT | 75 h | 155 µM
CN1CCc2c(c3ccccc3n2Cc2ccc(C(=O)NO)cc2)C1 | CCK-8 | 48 h | 8.87 µM
O=C(CSc1nc2ccccc2s1)N/N=C/c1ccc(OCC(=O)Nc2ccc(Br)cc2)cc1 | MTS | 72 h | > 100 µM
O=C(NO)c1ccc(Cn2cnc3c(Nc4cccc([N+](=O)[O-])c4)ncnc32)cc1 | MTT | 72 h | 1.86 µM
COc1cc([C@@H]2c3cc4c(cc3[C@@H](O[C@@H]3O[C@@H]5CO[C@@H](C)O[C@H]5[C@H](O)[C@H]3O)[C@H]3COC(=O)[C@H]23)OCO4)cc(OC)c1O | MTS | 72 h | 0.3 µM
O=C(NO)c1ccc(Cn2cnc3c(Nc4ccc(Br)cc4F)ncnc32)cc1 | MTT | 72 h | 5.98 µM
O=C(CSc1nc2ccccc2s1)N/N=C/c1ccc(OCC(=O)Nc2cccc([N+](=O)[O-])c2)cc1 | MTS | 72 h | > 100 µM
O=c1cc(OCc2cc(-c3ccccc3)no2)c2ccccc2o1 | MTS | 72 h | > 100 µM
